Our source for the pD2, Activity and Intrinsic activity values is ChEMBL document CHEMBL1147936, “Regulatory molecules for the 5-HT3 receptor ion channel gating system” (Bioorg Med Chem, 2007).

Structures are written as SMILES. Calls of active or inactive are those of the source. No cut-off for these calls is given here.

Test [1] deals with T1, 5-hydroxytryptamine receptor 3A (Cavia porcellus) (UniProt O70212).
T1 sequence (whole entry): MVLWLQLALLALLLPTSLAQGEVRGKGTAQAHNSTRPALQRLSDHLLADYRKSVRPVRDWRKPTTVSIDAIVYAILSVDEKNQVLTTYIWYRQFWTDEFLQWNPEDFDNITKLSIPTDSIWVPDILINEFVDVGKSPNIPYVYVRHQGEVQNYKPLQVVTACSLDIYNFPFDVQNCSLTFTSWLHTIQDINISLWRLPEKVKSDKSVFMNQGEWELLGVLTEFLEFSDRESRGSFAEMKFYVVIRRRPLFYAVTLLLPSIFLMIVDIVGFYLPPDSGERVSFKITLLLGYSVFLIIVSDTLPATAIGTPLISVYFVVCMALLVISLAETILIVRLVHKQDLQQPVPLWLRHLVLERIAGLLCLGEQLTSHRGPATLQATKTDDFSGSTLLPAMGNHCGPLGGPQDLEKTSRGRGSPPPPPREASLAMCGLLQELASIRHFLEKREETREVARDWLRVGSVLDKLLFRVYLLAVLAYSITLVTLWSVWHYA
The test can be described thus: Agonist activity at 5HT3 receptor in Hartley guinea-pig ileum assessed as muscle contraction. In kind it is functional, tissue-based. An outline of the steps:
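Compounds added to the bath and contractions recorded isometrically. pD2 = negative log molar concentration giving 50% of maximum contraction, from individual concentration–response curves.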

Test [2] deals with T1, 5-hydroxytryptamine receptor 3A (Cavia porcellus). The test can be described thus: Antagonist activity at 5HT3 receptor in Hartley guinea-pig ileum assessed as effect on 5-hydroxytryptamine-induced muscle contraction. In kind it is functional, tissue-based. Details: concentration or dose not given beside the values. In short, it runs like this: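 Contractions to 5-HT recorded isometrically with and without compound present. Vehicle-treated preparation served as time-matched control. Antagonism expressed as the ratio of 5-HT contractile response in presence versus absence of compound.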

For test [3] the target is unchanged. Briefly: Intrinsic activity at 5HT3 receptor in Hartley guinea-pig ileum assessed as muscle contraction at 0.1 mM relative to 5-hydroxytryptamine. In kind it is tissue-based.
Test [4] shares this target. The test can be described thus: Intrinsic activity at 5HT3 receptor in Hartley guinea-pig ileum assessed as muscle contraction relative to 5-hydroxytryptamine. In kind it is tissue-based.

Turning to `CN1C2CCCC1CC(NC(=O)c1nn(C)c3ccccc13)C2` (stereo not drawn), in test [1], the pD2 was < 4. Also, the Activity in test [2] stood at 100%. Also, the result in test [3] was inactive.
The corresponding values for `COc1cccc2nc(N3CCN(C)CC3)oc12` are < 4, 57% and “inactive”.
The corresponding values for `CCOC(=O)c1ccc2oc(N3CCN(C)CC3)nc2c1` are < 4, 28% and “inactive”.
As to `Cc1cc(Cl)c2oc(N3CCN(C)CC3)nc2c1`, in test [1], the pD2 came out at 6.22. Further, the Activity in test [2] amounted to 96%. For the same compound, the Intrinsic activity in test [4] is 0.26.
The corresponding values for `CN1CCN(c2nc3cc([N+](=O)[O-])ccc3o2)CC1` are 6.1, 79% and 0.52.
As for `Cc1cccc2nc(N3CCN(C)CC3)oc12`, in test [1], the pD2 worked out at 5.48. In addition, the Activity in test [2] amounted to 89%. Moreover, the Intrinsic activity in test [4] was found to be 0.58.
The corresponding values for `Cc1cc(Cl)cc2nc(N3CCN(C)CC3)oc12` are 6.7, 94% and 0.24.
The corresponding values for `Cc1ccc2oc(N3CCN(C)CC3)nc2c1` are 6, 87% and 0.72.
As for `CC(C)c1cccc2nc(N3CCN(C)CC3)oc12`, the pD2 in test [1] was < 4. In addition, the Activity in test [2] worked out at 81%. Further, the outcome in test [3] was inactive.
On to `CN1CCN(c2nc3cc(Cl)ccc3o2)CC1`, for which the pD2 in test [1] was 6.07. In addition, in test [2], the Activity is 92%. Further, the Intrinsic activity in test [4] came to 0.5.
The corresponding values for `CN1CCN(c2nc3cc(F)ccc3o2)CC1` are 5.57, 91% and 0.64.
The corresponding values for `CCc1cc(Cl)cc2nc(N3CCN(C)CC3)oc12` are 6.82, 100% and 0.17.
The corresponding values for `CN1CCN(c2nc3cc(N)ccc3o2)CC1` are 4.97, 73% and 0.76.
With `COc1cc(Cl)cc2nc(N3CCN(C)CC3)oc12`, the pD2 in test [1] turned out to be 6.16. Further, in test [2], the Activity came out at 92%. Also, in test [4], the Intrinsic activity was 0.62.
The corresponding values for `COc1ccc2oc(N3CCN(C)CC3)nc2c1` are 4.78, 74% and 0.78.
`CCc1ccc2oc(N3CCN(C)CC3)nc2c1`: in test [1], the pD2 was < 4. For the same compound, the Activity in test [2] worked out at 63%. Besides, the outcome in test [3] was inactive.
Turning to `CCc1cccc2nc(N3CCN(C)CC3)oc12`, the pD2 in test [1] is 5.48. Also, the Activity in test [2] stood at 90%. In addition, in test [4], the Intrinsic activity is 0.15.
Consider `CN1CCN(c2nc3cc(C(F)(F)F)ccc3o2)CC1`, for which the pD2 in test [1] is < 4. Moreover, in test [2], the Activity was 36%. Moreover, the outcome in test [3] was inactive.
For `COc1cc(C)cc2nc(N3CCN(C)CC3)oc12`, the pD2 in test [1] is 6.13. In addition, the Activity in test [2] was 91%. In addition, the Intrinsic activity in test [4] was 0.56.
The corresponding values for `CCc1cc(C)cc2nc(N3CCN(C)CC3)oc12` are 6.46, 99% and 0.26.
On to `CN1CCN(c2nc3cc(C(C)(C)C)ccc3o2)CC1`, for which the pD2 in test [1] is < 4. Also, the Activity in test [2] came to 47%. The outcome in test [3] was inactive.
As to `NCCc1c[nH]c2ccc(O)cc12`, the pD2 in test [1] was found to be 5.34. Further, in test [4], the Intrinsic activity is 1.
In the case of `Cc1cc(C)c2oc(N3CCN(C)CC3)nc2c1`, the pD2 in test [1] was 6.32. Besides, the Activity in test [2] was 94%. In test [4], the Intrinsic activity amounted to 0.62.
The corresponding values for `CN1CCN(c2nc3ccccc3o2)CC1` are 5.01, 82% and 0.62.
`CN1CCN(c2nc3cc(Br)ccc3o2)CC1`: the pD2 in test [1] came out at 6.21. In test [2], the Activity came out at 89%. The Intrinsic activity in test [4] amounted to 0.48.
On to `CC(=O)c1ccc2oc(N3CCN(C)CC3)nc2c1`, for which the pD2 in test [1] is < 4. Moreover, the Activity in test [2] is 22%. In addition, the outcome in test [3] was inactive.
With `CN1CCN(c2nc3cc(Cl)cc(Cl)c3o2)CC1`, in test [1], the pD2 was found to be 6.51. Also, the Activity in test [2] amounted to 90%. In addition, in test [4], the Intrinsic activity is 0.14.
The corresponding values for `CN1CCN(c2nc3cccc(Cl)c3o2)CC1` are 5.5, 90% and 0.24.
